Laboratory results as given in ChEMBL document CHEMBL2331489, “Novel cinnoline-based inhibitors of LRRK2 kinase activity” (Bioorg Med Chem Lett, 2013).
pEC50, pIC50: −log10 of the molar value. Activity calls are given as the source filed them. The rule behind the calls is not given here.

What was measured:
[1] = target: ATP-dependent translocase ABCB1 (Homo sapiens, UniProt P08183); experiment: Inhibition of MDR1 (unknown origin) transfected in MDCK cells; assay type: cell-based
[2] = tested on: Mus musculus; experiment: Inhibition of P-gp in Mdr1(a/b) knock out and P-gp competent FVB mouse at 1 mg/kg, iv; assay type: functional, organism-based; set-up: dose 1 mg/kg
Summary of the method: (§1)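 FVB mice, both Mdr1a/b (-/-) and P-gp-competent wild-type, were given a single 1 mg/kg IV dose. Brain and plasma concentrations were measured 5 min after dosing. Brain uptake was expressed as the brain-to-plasma concentration ratio (Kp). In vivo P-gp efflux was assessed by comparing the knockout and wild-type strains.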

[3] = target: Leucine-rich repeat serine/threonine-protein kinase 2 (Homo sapiens, UniProt Q5S007); experiment: Inhibition of wild type GST-tagged LRRK2 (970 to 2527 amino acid residues) (unknown origin) assessed as inhibition of biotinylated-LRRKtide phosphorylation by HTRF assay in presence of ATP
[4] = Ratio of drug level in brain to plasma in Mdr1(a/b) knock out and P-gp competent FVB mouse at 1 mg/kg, iv at 5 mins; assay type: ADME, organism-based; set-up: dose 1 mg/kg, route intravenous; conditions: read-out: BPR; summary of the method: as §1
[5] = tested on: Brain; experiment: Drug uptake in Mdr1(a/b) knock out and P-gp competent FVB mouse brain at 1 mg/kg, iv at 5 mins; assay type: ADME, organism-based; set-up: dose 1 mg/kg, route intravenous; conditions: in vivo; summary of the method: as §1
[6] = target: T1, Leucine-rich repeat serine/threonine-protein kinase 2 (Homo sapiens, UniProt Q5S007, G2019S); experiment: Inhibition of GST-tagged LRRK2 G2019S mutant (970 to 2527 amino acid residues) (unknown origin) assessed as inhibition of biotinylated-LRRKtide phosphorylation by HTRF assay in presence of ATP
[7] = target: T1, Leucine-rich repeat serine/threonine-protein kinase 2; experiment: Inhibition of LRRK2 G2019S mutant (unknown origin) transfected in HEK293 cells assessed as inhibition of S935 phosphorylation; assay type: cell-based
[8] = target: Macrophage colony-stimulating factor 1 receptor (Homo sapiens, UniProt P07333); experiment: Inhibition of CSF1R (unknown origin) by TR-FRET assay in presence of ATP
[9] = target: Platelet-derived growth factor receptor alpha (Homo sapiens, UniProt P16234); experiment: Inhibition of PDGFRalpha (unknown origin) by TR-FRET assay in presence of ATP

Chain of Leucine-rich repeat serine/threonine-protein kinase 2 (Homo sapiens, UniProt Q5S007) (Q5S007 whole entry, the tested form may be a part): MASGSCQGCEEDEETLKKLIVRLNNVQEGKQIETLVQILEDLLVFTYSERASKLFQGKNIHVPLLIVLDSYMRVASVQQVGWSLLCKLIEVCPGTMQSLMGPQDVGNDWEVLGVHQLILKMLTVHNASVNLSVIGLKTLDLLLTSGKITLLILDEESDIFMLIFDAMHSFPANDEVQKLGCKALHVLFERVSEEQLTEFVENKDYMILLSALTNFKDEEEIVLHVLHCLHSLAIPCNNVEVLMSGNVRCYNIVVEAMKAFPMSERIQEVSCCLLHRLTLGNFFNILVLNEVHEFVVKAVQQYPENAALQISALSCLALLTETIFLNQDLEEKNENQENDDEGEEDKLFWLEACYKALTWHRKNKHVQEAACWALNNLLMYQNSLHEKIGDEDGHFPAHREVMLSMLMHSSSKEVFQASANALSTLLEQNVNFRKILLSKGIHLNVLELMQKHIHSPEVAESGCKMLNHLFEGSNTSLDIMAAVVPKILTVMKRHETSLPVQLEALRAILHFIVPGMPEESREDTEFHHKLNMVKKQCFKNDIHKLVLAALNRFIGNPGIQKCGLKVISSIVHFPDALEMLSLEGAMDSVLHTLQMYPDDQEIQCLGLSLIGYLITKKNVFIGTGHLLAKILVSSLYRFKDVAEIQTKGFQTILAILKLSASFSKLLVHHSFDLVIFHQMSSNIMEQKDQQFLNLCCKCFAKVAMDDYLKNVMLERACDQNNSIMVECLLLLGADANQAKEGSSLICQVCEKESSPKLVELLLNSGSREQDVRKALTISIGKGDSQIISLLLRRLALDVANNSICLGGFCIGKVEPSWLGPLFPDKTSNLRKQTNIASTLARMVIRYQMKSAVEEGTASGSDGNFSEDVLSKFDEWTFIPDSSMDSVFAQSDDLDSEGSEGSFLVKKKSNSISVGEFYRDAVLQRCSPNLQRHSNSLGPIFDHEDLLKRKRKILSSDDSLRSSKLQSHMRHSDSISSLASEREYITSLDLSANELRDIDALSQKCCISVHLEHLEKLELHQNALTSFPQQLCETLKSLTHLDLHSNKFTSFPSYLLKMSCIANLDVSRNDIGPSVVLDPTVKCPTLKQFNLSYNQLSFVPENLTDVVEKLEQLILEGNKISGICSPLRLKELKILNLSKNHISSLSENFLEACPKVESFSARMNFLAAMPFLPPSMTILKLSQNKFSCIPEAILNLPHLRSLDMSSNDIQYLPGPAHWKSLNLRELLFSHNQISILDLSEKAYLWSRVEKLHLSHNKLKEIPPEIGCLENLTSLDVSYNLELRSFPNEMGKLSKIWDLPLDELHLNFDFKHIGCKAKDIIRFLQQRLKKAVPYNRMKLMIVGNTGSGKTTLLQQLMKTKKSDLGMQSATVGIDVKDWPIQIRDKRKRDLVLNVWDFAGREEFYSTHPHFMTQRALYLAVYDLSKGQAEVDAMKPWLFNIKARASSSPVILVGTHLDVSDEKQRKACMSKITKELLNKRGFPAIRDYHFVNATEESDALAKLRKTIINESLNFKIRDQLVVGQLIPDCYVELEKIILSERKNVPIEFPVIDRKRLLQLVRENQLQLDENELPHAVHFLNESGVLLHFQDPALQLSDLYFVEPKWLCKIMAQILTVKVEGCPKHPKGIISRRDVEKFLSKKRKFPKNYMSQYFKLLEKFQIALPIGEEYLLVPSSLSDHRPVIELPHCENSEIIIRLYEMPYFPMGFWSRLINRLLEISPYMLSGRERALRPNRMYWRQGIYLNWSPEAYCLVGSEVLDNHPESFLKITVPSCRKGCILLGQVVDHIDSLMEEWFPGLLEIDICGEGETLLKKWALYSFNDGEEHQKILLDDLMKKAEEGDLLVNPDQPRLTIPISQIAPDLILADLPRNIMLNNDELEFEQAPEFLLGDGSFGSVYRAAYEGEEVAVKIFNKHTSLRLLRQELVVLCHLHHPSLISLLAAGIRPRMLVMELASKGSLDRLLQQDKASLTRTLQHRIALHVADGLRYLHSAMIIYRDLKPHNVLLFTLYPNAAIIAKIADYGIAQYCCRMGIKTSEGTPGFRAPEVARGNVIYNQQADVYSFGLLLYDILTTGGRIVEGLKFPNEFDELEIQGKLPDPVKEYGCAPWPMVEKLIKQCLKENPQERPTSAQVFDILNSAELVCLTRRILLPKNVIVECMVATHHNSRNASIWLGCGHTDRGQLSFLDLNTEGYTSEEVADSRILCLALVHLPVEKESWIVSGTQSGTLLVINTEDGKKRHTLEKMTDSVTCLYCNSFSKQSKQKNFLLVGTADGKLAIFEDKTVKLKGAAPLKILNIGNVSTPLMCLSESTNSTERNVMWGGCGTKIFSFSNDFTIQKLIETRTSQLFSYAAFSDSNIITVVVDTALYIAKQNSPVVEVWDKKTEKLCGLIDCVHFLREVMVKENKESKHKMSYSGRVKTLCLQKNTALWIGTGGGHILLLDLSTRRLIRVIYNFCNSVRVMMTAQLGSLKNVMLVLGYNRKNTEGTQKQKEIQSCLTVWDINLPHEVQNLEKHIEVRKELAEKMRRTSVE
T1 sequence (Q5S007 whole entry G2019S, the tested form may be a part): as the sequence (Q5S007 whole entry, the tested form may be a part) above, with G2019S counted along it
Chain of ATP-dependent translocase ABCB1 (P08183 whole entry): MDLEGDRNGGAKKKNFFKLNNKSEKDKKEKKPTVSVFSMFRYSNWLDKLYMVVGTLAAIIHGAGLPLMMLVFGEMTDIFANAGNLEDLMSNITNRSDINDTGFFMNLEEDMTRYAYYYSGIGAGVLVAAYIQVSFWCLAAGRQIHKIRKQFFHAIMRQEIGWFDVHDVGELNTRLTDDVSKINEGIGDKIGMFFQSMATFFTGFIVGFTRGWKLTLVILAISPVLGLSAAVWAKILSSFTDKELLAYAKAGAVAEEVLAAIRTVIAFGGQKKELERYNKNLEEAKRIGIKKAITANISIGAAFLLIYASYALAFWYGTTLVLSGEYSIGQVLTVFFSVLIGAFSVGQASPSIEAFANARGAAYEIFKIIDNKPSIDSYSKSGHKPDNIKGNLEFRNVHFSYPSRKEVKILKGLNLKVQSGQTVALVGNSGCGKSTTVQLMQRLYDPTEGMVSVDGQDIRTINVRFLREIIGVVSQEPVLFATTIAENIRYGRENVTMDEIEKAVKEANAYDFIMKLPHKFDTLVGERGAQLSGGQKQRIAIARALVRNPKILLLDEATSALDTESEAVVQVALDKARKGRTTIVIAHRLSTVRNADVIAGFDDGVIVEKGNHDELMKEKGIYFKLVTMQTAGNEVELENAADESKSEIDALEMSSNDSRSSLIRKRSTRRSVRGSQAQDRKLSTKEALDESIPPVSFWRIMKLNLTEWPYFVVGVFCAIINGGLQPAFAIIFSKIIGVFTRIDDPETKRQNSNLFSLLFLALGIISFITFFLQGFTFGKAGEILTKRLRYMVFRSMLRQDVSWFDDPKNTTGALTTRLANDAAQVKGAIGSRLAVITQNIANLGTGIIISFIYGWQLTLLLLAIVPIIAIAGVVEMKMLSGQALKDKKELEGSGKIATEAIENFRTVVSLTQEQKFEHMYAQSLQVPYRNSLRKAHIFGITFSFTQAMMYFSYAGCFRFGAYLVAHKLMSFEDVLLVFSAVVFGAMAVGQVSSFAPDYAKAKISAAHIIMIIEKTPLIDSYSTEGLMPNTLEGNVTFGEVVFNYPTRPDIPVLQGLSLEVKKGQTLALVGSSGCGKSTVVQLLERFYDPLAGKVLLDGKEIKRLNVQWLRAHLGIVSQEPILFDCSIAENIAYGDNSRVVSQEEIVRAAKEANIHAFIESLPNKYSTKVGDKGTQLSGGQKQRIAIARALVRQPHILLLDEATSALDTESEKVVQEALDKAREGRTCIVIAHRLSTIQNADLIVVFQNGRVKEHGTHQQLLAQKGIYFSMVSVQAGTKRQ
Chain of Macrophage colony-stimulating factor 1 receptor (P07333 whole entry): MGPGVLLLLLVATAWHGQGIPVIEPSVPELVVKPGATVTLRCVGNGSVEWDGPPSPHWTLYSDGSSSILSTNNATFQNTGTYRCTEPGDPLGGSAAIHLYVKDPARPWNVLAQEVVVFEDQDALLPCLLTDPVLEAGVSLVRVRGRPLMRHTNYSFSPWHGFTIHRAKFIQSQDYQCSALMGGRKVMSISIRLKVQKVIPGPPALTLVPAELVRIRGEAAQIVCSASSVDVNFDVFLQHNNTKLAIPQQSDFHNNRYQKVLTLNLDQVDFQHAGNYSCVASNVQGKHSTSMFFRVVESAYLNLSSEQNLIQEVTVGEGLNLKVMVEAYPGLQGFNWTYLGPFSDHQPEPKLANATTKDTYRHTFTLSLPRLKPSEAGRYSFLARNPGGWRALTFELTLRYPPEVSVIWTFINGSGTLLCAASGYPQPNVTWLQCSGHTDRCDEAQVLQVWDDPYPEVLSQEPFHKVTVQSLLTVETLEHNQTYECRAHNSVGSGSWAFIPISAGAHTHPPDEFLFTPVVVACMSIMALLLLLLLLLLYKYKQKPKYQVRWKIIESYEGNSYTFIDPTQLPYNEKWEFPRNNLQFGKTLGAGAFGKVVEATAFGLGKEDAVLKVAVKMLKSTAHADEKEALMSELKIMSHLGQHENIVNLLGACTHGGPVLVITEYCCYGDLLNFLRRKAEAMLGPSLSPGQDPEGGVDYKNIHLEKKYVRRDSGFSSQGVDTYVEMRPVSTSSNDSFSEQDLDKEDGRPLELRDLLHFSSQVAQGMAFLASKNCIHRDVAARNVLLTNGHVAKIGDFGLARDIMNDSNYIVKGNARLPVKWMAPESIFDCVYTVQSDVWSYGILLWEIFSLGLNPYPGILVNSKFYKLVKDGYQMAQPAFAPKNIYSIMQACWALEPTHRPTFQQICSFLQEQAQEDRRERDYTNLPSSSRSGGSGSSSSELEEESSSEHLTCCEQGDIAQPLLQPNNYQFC

| Structure (SMILES) | pIC50 [3] | pIC50 [6] | also measured |
| --- | --- | --- | --- |
| C[C@@H](Nc1c(C(N)=O)nnc2cc(-c3ccncc3)ccc12)C1CC1 | 8.70 | 8.22 | inhibition (INH) [1]: Active; inhibition [2]: Active; Kp at 5 min [4]: 1.5; Drug uptake [5]: Active; pEC50 [7]: 7.21 |
| CS(=O)(=O)c1ccc(-c2ccc3c(NCC4CC4)c(C(N)=O)nnc3c2)cc1 | – | 7.57 | – |
| CC(C)Nc1c(C(N)=O)nnc2ccc(-c3cnn(C)c3)cc12 | – | 6.37 | – |
| CS(=O)(=O)c1ccc(-c2ccc3c(N)c(C(N)=O)nnc3c2)cc1 | – | 6.53 | – |
| CC(C)Nc1c(C(N)=O)nnc2cc(-c3cn[nH]c3)ccc12 | 7.92 | 7.74 | – |
| CC(C)Nc1c(C(N)=O)nnc2cc(N3CCN(C)CC3)ccc12 | – | 7.23 | – |
| CC(C)Nc1c(C(N)=O)nnc2cc(-c3cnsc3)ccc12 | 7.85 | 7.70 | pEC50 [7]: 6.54 |
| CNC(=O)c1nnc2cc(-c3ccc(S(C)(=O)=O)cc3)ccc2c1NC(C)C | – | 6.38 | – |
| NC(=O)c1nnc2cc(-c3ccncc3)ccc2c1NCCO | – | 6.58 | – |
| CNc1c(C(N)=O)nnc2cc(-c3ccc(S(C)(=O)=O)cc3)ccc12 | – | 7.25 | – |
| CS(=O)(=O)c1ccc(-c2ccc3c(NC4CCOCC4)c(C(N)=O)nnc3c2)cc1 | – | 7.49 | – |
| CC[C@@H](C)Nc1c(C(N)=O)nnc2cc(-c3ccc(S(C)(=O)=O)cc3)ccc12 | 9.00 | 8.40 | pEC50 [7]: 7.14 |
| CS(=O)(=O)c1ccc(-c2ccc3c(NC4CC4)c(C(N)=O)nnc3c2)cc1 | 7.31 | 7.28 | – |
| CC(C)Nc1c(C(N)=O)nnc2cc(-c3cnn(C)c3)ccc12 | – | 7.92 | – |
| CNC(=O)c1nnc2cc(-c3ccc(S(C)(=O)=O)cc3)ccc2c1N[C@H](C)C1CC1 | – | 6.61 | – |
| CC(C)Nc1c(C(N)=O)nnc2cc(-c3ccc(S(C)(=O)=O)cc3)ccc12 | – | 7.57 | pIC50 [8]: 7.92; pIC50 [9]: 6.58; pEC50 [7]: 6.66 |
| Cc1c(-c2ccncc2)ccc2c(NC(C)C)c(C(N)=O)nnc12 | 5.49 | 5.60 | – |
| NC(=O)c1nnc2cc(-c3ccncc3)ccc2c1NCCCO | – | 6.79 | – |
| CS(=O)(=O)c1ccc(-c2ccc3c(NC4CCOC4)c(C(N)=O)nnc3c2)cc1 (racemic) | – | 7.28 | – |
| CCNc1c(C(N)=O)nnc2cc(-c3ccc(S(C)(=O)=O)cc3)ccc12 | – | 7.26 | – |
| CS(=O)(=O)c1ccc(-c2ccc3c(Nc4ccccc4)c(C(N)=O)cnc3c2)cc1 | 6.11 | – | – |
